Data published in ChEMBL document CHEMBL1137537, “Novel oxotremorine-related heterocyclic derivatives: Synthesis and in vitro pharmacology at the muscarinic receptor subtypes” (Bioorg Med Chem, 2007).

Assays:
[1] = molecular target: T1, Muscarinic acetylcholine receptor M2 (Homo sapiens, UniProt P08172); assay: Displacement of [3H]QNB from human muscarinic M2 receptor expressed in CHO cells; type: cell-based
T1 sequence (P08172 whole entry): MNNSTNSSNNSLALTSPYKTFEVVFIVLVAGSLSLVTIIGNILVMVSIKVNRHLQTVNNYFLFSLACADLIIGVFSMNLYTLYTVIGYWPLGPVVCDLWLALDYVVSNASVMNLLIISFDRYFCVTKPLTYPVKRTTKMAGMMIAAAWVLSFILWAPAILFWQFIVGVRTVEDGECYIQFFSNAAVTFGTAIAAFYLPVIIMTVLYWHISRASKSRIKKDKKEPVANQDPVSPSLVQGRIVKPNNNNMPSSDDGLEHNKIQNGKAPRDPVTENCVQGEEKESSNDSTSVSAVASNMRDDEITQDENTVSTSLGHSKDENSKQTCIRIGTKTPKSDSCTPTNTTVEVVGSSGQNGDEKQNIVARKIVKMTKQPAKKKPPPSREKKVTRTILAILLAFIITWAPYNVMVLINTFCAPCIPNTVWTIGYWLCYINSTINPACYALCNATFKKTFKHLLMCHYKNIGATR
Outline: (§1)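 Membranes (10-50 µg protein) from stable CHO lines expressing human m2-m5, competed against 180 pM [3H]QNB in 50 mM Tris-HCl pH 7.4 with 1% DMSO; 120 min at 25 °C to equilibrium; nonspecific binding with 0.5 µM atropine; GF-C filtration, scintillation counting; IC50 by logistic fit, Ki via Cheng–Prusoff using saturation-derived KD (5–2500 pM [3H]QNB).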

[2] = molecular target: T2, Muscarinic acetylcholine receptor M5 (Homo sapiens, UniProt P08912); assay: Displacement of [3H]QNB from human muscarinic M5 receptor expressed in CHO cells; type: cell-based
T2 sequence (P08912 whole entry): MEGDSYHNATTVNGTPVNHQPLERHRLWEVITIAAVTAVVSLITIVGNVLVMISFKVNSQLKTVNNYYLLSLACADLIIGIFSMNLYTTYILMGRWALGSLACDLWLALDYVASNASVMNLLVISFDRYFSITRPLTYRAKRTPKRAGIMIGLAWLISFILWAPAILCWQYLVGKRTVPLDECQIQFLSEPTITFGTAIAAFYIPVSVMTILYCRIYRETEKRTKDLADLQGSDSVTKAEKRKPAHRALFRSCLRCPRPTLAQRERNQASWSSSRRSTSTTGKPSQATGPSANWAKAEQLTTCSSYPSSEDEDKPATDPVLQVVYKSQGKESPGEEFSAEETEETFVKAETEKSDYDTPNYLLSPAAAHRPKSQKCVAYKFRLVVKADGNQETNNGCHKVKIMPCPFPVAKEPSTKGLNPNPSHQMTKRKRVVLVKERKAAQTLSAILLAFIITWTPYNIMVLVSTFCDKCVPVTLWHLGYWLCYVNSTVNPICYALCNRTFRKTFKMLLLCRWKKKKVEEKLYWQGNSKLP

Oryctolagus cuniculus = organism: Oryctolagus cuniculus; assay: Intrinsic activity at muscarinic M1 receptor in electrically stimulated New Zealand rabbit vas deferens relative to McN-A-343; type: tissue-based
Outline: (§2)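 Intrinsic activity as ratio of compound's maximal response to that of reference full agonist (McN-A-343 for vas deferens, bethanechol for atrium and ileum), from cumulative concentration–response curves; mean of 6-8 experiments.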

[3] = molecular target: Muscarinic acetylcholine receptor M3 (Cavia porcellus) (UniProt Q8VH26); assay: Intrinsic activity at muscarinic M3 receptor in guinea-pig ileum relative to benthanechol; type: tissue-based; outline: as §2
Chain of Muscarinic acetylcholine receptor M3 (Cavia porcellus) (Q8VH26 1-587): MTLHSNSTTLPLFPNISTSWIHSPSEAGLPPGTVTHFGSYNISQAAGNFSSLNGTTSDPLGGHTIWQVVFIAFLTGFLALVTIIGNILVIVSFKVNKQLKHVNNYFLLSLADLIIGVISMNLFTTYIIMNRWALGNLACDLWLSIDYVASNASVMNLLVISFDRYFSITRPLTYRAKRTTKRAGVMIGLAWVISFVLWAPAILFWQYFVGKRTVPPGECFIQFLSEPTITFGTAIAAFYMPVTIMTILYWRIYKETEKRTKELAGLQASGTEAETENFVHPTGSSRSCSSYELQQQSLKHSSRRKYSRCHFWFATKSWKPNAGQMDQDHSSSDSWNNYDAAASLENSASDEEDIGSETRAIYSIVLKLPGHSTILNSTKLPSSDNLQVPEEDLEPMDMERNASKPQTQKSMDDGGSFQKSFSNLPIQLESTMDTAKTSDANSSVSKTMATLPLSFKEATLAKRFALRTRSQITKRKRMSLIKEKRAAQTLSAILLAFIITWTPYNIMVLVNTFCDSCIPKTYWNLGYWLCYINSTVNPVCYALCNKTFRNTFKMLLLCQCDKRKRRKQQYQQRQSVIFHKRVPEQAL

[4] = Antagonist activity at muscarinic M1 receptor in electrically stimulated New Zealand rabbit vas deferens; type: functional, Oryctolagus cuniculus
Outline: (§3)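 Antagonist mode: after 30 min incubation with test compound (10 nM–100 µM), concentration–response curve to full agonist (bethanechol or McN-A-343) repeated; pKB as molar concentration giving twofold EC50 shift, Furchgott's method; mean of 6-8 experiments.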

[5] = molecular target: T3, Muscarinic acetylcholine receptor M4 (Homo sapiens, UniProt P08173); assay: Displacement of [3H]QNB from human muscarinic M4 receptor expressed in CHO cells; type: cell-based; outline: as §1
T3 sequence (P08173 whole entry): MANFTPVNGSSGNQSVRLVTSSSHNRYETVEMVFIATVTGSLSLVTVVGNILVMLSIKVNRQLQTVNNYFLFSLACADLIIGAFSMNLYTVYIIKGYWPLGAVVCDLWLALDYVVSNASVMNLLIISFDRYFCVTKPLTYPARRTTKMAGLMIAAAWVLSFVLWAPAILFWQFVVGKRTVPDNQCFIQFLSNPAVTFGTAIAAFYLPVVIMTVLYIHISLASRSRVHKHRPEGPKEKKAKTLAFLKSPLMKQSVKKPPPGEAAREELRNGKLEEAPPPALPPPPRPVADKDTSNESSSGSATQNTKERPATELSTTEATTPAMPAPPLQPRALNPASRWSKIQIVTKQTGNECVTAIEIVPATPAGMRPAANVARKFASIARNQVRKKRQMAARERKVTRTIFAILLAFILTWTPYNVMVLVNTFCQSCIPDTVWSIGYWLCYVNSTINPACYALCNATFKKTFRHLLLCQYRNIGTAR

Cavia porcellus = organism: Cavia porcellus; assay: Intrinsic activity at muscarinic M2 receptor in electrically stimulated guinea-pig left atrium relative to benthanechol; type: tissue-based; details: Cardiac atrium; outline: as §2
[6] = Agonist activity at muscarinic M2 receptor in electrically stimulated guinea-pig left atrium; type: functional, tissue-based; details: Cavia porcellus, Cardiac atrium
[7] = molecular target: T4, Muscarinic acetylcholine receptor M3 (Cavia porcellus, UniProt Q8VH26); assay: Binding affinity to muscarinic M3 receptor in guinea-pig ileum; type: tissue-based
T4 sequence (Q8VH26 whole entry): as the sequence (Q8VH26 1-587) above
Outline: (§4)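 Apparent affinity pKD: for full agonists by receptor inactivation with phenoxybenzamine (1-10 µM, 20-30 min); for partial agonists by McKay's method comparing curves with reference full agonist; mean of 6-8 experiments.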

[8] = molecular target: T5, Muscarinic acetylcholine receptor M1 (Homo sapiens, UniProt P11229); assay: biochemical; type: cell-based, CHO
T5 sequence (P11229 whole entry): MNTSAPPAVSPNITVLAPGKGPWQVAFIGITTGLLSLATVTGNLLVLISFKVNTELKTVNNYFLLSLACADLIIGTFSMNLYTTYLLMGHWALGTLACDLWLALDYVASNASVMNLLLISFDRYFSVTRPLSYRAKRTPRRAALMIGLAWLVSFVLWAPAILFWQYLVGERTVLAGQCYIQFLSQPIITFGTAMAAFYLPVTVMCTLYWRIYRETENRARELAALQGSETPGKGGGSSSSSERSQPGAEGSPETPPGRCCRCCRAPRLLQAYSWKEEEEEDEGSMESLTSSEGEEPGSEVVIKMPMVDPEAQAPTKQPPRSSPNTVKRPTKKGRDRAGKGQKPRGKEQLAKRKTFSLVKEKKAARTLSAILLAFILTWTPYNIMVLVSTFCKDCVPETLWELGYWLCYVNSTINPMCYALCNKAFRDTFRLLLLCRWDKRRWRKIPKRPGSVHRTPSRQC

[9] = molecular target: Muscarinic acetylcholine receptor M3 (Homo sapiens, UniProt P20309); assay: Displacement of [3H]QNB from human muscarinic M3 receptor expressed in CHO cells; type: cell-based
Chain of Muscarinic acetylcholine receptor M3 (Homo sapiens, UniProt P20309) (P20309 whole entry): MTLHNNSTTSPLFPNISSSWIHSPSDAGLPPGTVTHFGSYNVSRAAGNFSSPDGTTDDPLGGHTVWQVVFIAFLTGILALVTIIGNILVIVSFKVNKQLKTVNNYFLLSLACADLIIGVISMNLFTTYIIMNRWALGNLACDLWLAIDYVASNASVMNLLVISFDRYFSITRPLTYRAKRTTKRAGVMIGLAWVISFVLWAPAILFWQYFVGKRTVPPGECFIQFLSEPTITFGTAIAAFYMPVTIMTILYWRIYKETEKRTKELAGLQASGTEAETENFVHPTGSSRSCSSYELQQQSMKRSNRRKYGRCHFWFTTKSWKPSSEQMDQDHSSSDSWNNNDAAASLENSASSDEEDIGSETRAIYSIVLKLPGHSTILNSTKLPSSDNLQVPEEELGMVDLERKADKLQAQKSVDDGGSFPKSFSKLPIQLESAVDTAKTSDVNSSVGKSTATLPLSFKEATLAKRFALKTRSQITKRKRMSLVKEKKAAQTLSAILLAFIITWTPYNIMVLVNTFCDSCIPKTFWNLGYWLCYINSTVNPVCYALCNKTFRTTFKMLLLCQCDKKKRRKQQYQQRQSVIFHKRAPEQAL

[10] = molecular target: T4, Muscarinic acetylcholine receptor M3; assay: Agonist activity at muscarinic M3 receptor in guinea-pig ileum; type: functional, tissue-based
Outline: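 Guinea-pig ileal segments 2–3 cm, 1.0 g tension, 37 °C Krebs-Henseleit with carbogen, 45 min equilibration; isometric contractions to cumulative agonist concentrations; pEC50 by least-squares linear regression; mean of 6-8 experiments.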

[11] = Binding affinity to muscarinic M2 receptor in electrically stimulated guinea-pig left atrium; type: tissue-based, Cavia porcellus, Cardiac atrium; outline: as §4
[12] = Agonist activity at muscarinic M1 receptor in electrically stimulated New Zealand rabbit vas deferens; type: functional, tissue-based; details: Oryctolagus cuniculus
[13] = Binding affinity to muscarinic M1 receptor in electrically stimulated New Zealand rabbit vas deferens; type: tissue-based, Oryctolagus cuniculus; outline: as §4
[14] = molecular target: Muscarinic acetylcholine receptor M3 (Cavia porcellus) (UniProt Q8VH26); assay: Antagonist activity at muscarinic M3 receptor in guinea-pig ileum; type: functional, tissue-based; outline: as §3
[15] = Antagonist activity at muscarinic M2 receptor in electrically stimulated guinea-pig left atrium; type: functional, Cavia porcellus, Cardiac atrium; outline: as §3

Row | Compound | Ki [1] [µM] | Ki [2] [µM] | Intrinsic activity (Oryctolagus cuniculus) | Intrinsic activity [3] | pKb [4] | Ki [5] [µM] | Intrinsic activity (Cavia porcellus) | EC50 [6] [µM] | Kd [7] [µM] | Ki [8] [µM] | Ki [9] [µM] | EC50 [10] [µM] | pKd [11] | EC50 [12] [µM] | pKd [13] | pKb [14] | pKb [15]
1 | O=C1CCON1CC#CCN1C2CCCC1CC2 | > 10 | > 10 | – | – | – | – | – | – | – | – | – | – | – | – | – | – | –
2 | Cc1cc(OCC#CC[N+]2(C)CCCC2)no1.[I-] | 2.04 | 7.51 | 0 | 0.9 | 6.01 | 5.93 | 1 | 0.251 | 1.66 | 7.68 | 7.39 | 0.55 | 6.72 | – | – | – | –
3 | C[N+](C)(C)CC#CCOC(=O)Nc1cccc(Cl)c1.[Cl-] | – | – | 1 | – | – | – | – | – | – | – | – | – | – | 0.398 | 7.2 | – | –
4 | C(#CCN1CCc2ccccc21)COC1=NOCC1 | > 10 | > 10 | – | – | – | – | – | – | – | – | – | – | – | – | – | – | –
5 | C[N+]1(CC#CCOC2=NOCC2)CCc2ccccc2C1 (stereo unspecified) | 0.474 | 5.66 | – | – | – | 2.26 | – | – | – | 6.96 | 0.887 | – | – | – | – | – | –
6 | Cc1cc(OCC#CCN(C)C)no1.O=C(O)/C=C/C(=O)O | 3.8 | > 10 | 0.6 | 1.1 | – | 1.1 | 1 | 0.513 | 39.8 | > 10 | > 10 | 0.794 | 3.56 | 3.47 | 5.45 | – | –
7 | C[N+]12CCC(CC1)/C(=N/OCC#CCOc1ccon1)C2.[I-] | > 10 | > 10 | 0.9 | 0.7 | – | – | – | > 100 | 9.33 | – | – | 3.55 | – | 4.27 | 3.82 | – | –
8 | C(#CCOc1ccon1)CO/N=C1\CN2CCC1CC2.O=C(O)/C=C/C(=O)O | – | – | 0 | 0.9 | 5.85 | – | 0.7 | 3.09 | 3.63 | – | – | 1.02 | 5.97 | – | – | – | –
9 | C(#CCN1CCCCC1)COC1=NOCC1.O=C(O)C(=O)O | 0.876 | 5.14 | 0 | 1 | 5.91 | 6.04 | 0.6 | 1.1 | 21.9 | 4.55 | 3.92 | 1.78 | 6.22 | – | – | – | –
10 | C[N+]1(CC#CCOC2=NOCC2)CCCCC1.[I-] | 0.219 | 4.12 | 0.4 | 1 | – | 1.68 | 1 | 0.0457 | 0.295 | 7.37 | 4.74 | 0.269 | 6.74 | 0.794 | 6.51 | – | –
11 | C[N+]1(CC#CCOc2cc(-c3ccccc3)on2)CCCC1.[I-] | > 10 | 1.84 | 0 | 0 | 6.88 | 5.99 | 0 | – | – | 3.38 | 1.45 | – | – | – | – | 5.53 | 5.95
12 | C[N+]1(CC#CCN2OCCC2=O)CCc2ccccc2C1 (stereo unspecified) | > 10 | > 10 | – | – | – | – | – | – | – | – | – | – | – | – | – | – | –
13 | O=C1CCON1CC#CCN1CCCC1 | 0.07 | 0.51 | – | – | – | 0.222 | – | – | – | 0.905 | 0.392 | – | – | – | – | – | –
14 | C(#CCN1CCCC1)COc1cc(-c2ccccc2)on1 | > 10 | 6.88 | 1 | 0 | – | 5.48 | 0.6 | 21.9 | – | 6.14 | 4.01 | – | – | 44.7 | – | 4.94 | –
15 | Cc1cc(OCC#CCN2CCCC2)no1.O=C(O)/C=C/C(=O)O | > 10 | > 10 | 0 | 0.4 | 5.66 | – | 0 | – | 15.5 | – | – | 15.1 | – | – | – | – | 4.81
16 | C[N+]1(CC#CCN2OCCC2=O)CCCCC1 | > 10 | > 10 | – | – | – | – | – | – | – | – | – | – | – | – | – | – | –
17 | C[N+]1(CC#CCOC2=NOCC2)CCc2ccccc21 (stereo unspecified) | 4.1 | > 10 | – | – | – | > 10 | – | – | – | > 10 | 5.54 | – | – | – | – | – | –
18 | O=C1CCON1CC#CCN1CCc2ccccc2C1 | > 10 | > 10 | – | – | – | – | – | – | – | – | – | – | – | – | – | – | –
19 | Cc1cc(OCC#CC[N+](C)(C)C)no1.[I-] | 0.05 | 6.31 | 0.9 | 1 | – | 0.682 | 1 | 0.00661 | 0.676 | > 10 | 3.99 | 0.00724 | 7.03 | 0.0398 | 6.97 | – | –
20 | C[N+]1(CC#CCN2OCCC2=O)CCc2ccccc21 (stereo unspecified) | > 10 | > 10 | – | – | – | – | – | – | – | – | – | – | – | – | – | – | –
21 | C(#CCN1CCc2ccccc2C1)COC1=NOCC1 | > 10 | > 10 | – | – | – | – | – | – | – | – | – | – | – | – | – | – | –
22 | CC(C[N+](C)(C)C)OC(N)=O (stereo unspecified) [BETHANECHOL] | – | – | – | 1 | – | – | 1 | 0.646 | 12.6 | – | – | 0.427 | 5.37 | – | – | – | –
23 | CN(C)CC#CCOc1cc(-c2ccccc2)on1 | > 10 | > 10 | – | – | – | – | – | – | – | – | – | – | – | – | – | – | –
